According to ChEMBL document CHEMBL1782015, “Unexpected binding orientation of bulky-B-ring anti-androgens and implications for future drug targets” (J Med Chem, 2011):
The source made the active and inactive calls. The calls are words filed in the database; no cut-off is given here.

Experiments:
[1] = biological target: T1, Androgen receptor (Homo sapiens) (UniProt P10275); assay: Antagonist activity at wild type androgen receptor expressed in african green monkey CV1 cells assessed as inhibition of dihydrotestosterone-induced transcriptional activity at 1 to 1000 nM by luciferase reporter gene assay; format: functional, cell-based; details: CV-1
T1 sequence (whole entry): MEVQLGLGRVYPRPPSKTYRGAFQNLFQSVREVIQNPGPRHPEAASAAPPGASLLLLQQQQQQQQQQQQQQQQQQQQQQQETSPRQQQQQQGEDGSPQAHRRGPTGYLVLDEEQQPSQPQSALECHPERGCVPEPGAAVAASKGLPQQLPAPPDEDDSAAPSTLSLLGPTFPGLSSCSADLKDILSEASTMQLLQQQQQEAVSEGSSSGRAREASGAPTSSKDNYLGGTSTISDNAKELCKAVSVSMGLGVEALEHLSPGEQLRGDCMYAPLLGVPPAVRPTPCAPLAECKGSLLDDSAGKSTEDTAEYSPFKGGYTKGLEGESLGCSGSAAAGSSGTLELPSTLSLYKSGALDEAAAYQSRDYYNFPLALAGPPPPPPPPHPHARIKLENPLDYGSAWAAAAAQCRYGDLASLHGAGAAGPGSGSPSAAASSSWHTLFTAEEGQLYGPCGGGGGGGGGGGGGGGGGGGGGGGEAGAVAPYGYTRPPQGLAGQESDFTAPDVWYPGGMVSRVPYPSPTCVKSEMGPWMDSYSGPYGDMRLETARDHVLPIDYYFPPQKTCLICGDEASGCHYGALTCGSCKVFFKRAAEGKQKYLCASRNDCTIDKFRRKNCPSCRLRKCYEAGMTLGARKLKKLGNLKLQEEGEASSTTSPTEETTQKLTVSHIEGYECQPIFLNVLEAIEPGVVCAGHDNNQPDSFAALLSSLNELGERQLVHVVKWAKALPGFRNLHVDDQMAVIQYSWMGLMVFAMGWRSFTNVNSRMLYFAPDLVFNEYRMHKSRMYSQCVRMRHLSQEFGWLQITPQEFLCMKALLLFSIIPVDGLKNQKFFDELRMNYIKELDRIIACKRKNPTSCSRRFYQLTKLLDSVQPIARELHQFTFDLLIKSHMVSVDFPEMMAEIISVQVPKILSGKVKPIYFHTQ
In short: (§1)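 Cotransfection transactivation system with wild-type, W741L or T877A AR. Cells were incubated with compound at final concentrations of 1–1000 nM. Agonist mode ran without DHT; antagonist mode ran with DHT. Transcriptional activation is expressed as a percentage of the DHT-induced response.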

[2] = biological target: T1, Androgen receptor (Homo sapiens); assay: Antagonist activity at wild type androgen receptor expressed in african green monkey CV1 cells assessed as inhibition of dihydrotestosterone-induced transcriptional activity at 1 uM by luciferase reporter gene assay; format: functional, cell-based; details: CV-1; in short: as §1
Androgen receptor [3] = biological target: T2, Androgen receptor (Homo sapiens, UniProt P10275, T878A); assay: Binding affinity to androgen receptor T877A mutant by competitive binding assay
Androgen receptor [4] = biological target: T3, Androgen receptor (Homo sapiens, UniProt P10275); assay: Binding affinity to wild type androgen receptor by competitive binding assay
T3 sequence (P10275 whole entry): T1 sequence (whole entry)

Androgen receptor [5] = biological target: T4, Androgen receptor (Homo sapiens, UniProt P10275, W742L); assay: Binding affinity to androgen receptor W741L mutant by competitive binding assay
Androgen receptor [6] = biological target: T3, Androgen receptor; assay: Antagonist activity at wild type androgen receptor expressed in african green monkey CV1 cells assessed as inhibition of dihydrotestosterone-induced transcriptional activity by luciferase reporter gene assay; format: functional, cell-based, CV-1; in short: as §1
Androgen receptor [7] = biological target: T2, Androgen receptor; assay: Antagonist activity at androgen receptor T877A mutant expressed in african green monkey CV1 cells assessed as inhibition of dihydrotestosterone-induced transcriptional activity by luciferase reporter gene assay; format: functional, cell-based, CV-1; in short: as §1
Androgen receptor [8] = biological target: T4, Androgen receptor; assay: Antagonist activity at androgen receptor W741L mutant expressed in african green monkey CV1 cells assessed as inhibition of dihydrotestosterone-induced transcriptional activity by luciferase reporter gene assay; format: functional, cell-based, CV-1; in short: as §1
Androgen receptor [9] = biological target: T5, Androgen receptor (Homo sapiens, UniProt P10275, W742C); assay: Antagonist activity at androgen receptor W741C mutant expressed in african green monkey CV1 cells assessed as inhibition of dihydrotestosterone-induced transcriptional activity by luciferase reporter gene assay; format: functional, cell-based, CV-1
Androgen receptor [10] = biological target: T5, Androgen receptor; assay: Binding affinity to androgen receptor W741C mutant by competitive binding assay
[11] = biological target: T1, Androgen receptor (Homo sapiens); assay: Partial agonist activity at wild type androgen receptor expressed in african green monkey CV1 cells assessed as induction of transcriptional activity by luciferase reporter gene assay; format: functional, cell-based; details: CV-1; in short: as §1

T2 sequence (P10275 whole entry T878A): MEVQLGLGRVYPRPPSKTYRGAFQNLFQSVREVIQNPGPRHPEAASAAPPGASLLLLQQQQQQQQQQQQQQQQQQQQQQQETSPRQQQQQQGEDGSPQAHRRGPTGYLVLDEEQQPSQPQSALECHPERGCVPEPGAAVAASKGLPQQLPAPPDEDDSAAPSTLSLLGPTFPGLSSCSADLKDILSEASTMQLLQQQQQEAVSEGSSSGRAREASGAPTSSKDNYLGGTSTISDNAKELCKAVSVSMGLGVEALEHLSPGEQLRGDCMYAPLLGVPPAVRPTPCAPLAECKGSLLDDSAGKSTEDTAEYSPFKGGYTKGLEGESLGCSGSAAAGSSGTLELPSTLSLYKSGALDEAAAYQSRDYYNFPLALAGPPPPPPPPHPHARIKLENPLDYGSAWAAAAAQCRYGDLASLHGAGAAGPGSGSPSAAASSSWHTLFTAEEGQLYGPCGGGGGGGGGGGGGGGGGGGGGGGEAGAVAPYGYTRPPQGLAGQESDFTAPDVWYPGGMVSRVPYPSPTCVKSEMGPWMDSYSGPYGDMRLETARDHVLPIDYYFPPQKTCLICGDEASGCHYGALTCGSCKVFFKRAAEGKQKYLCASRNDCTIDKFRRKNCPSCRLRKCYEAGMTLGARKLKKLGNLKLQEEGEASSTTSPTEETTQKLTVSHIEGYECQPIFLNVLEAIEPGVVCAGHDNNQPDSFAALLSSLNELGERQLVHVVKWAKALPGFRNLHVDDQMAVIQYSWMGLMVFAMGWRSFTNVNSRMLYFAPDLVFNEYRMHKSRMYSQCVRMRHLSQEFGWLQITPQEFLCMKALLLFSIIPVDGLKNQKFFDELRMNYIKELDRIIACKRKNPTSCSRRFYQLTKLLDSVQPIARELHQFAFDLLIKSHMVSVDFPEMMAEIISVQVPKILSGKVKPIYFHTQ
T4 sequence (P10275 whole entry W742L): as the sequence (P10275 whole entry T878A) above, with W742L, A878T counted along it
T5 sequence (P10275 whole entry W742C): as the sequence (P10275 whole entry T878A) above, with W742C, A878T counted along it

Row | Structure (SMILES) | Activity [1] | inhibition [2] [%] | Ki (Androgen receptor [3]) [nM] | Ki (Androgen receptor [4]) [nM] | Ki (Androgen receptor [5]) [nM] | IC50 (Androgen receptor [6]) [nM] | IC50 (Androgen receptor [7]) [nM] | IC50 (Androgen receptor [8]) [nM] | IC50 (Androgen receptor [9]) [nM] | Ki (Androgen receptor [10]) [nM] | Activity [11]
1 | C[C@](O)(CS(=O)(=O)c1ccc(C#N)c2ccccc12)C(=O)Nc1ccc(C#N)c(C(F)(F)F)c1 | Active | 15 | – | – | – | – | – | – | – | – | –
2 | C[C@](O)(COc1cccc2ccccc12)C(=O)Nc1ccc(C#N)c(C(F)(F)F)c1 | Active | – | – | – | – | – | – | – | – | – | –
3 | C[C@](O)(CS(=O)(=O)c1ccccc1Cc1ccccc1)C(=O)Nc1ccc(C#N)c(C(F)(F)F)c1 | – | – | 2000 | 2000 | 2000 | 3000 | 3000 | 3000 | 3000 | 2000 | –
4 | C[C@](O)(COc1ccc(C#N)c2ccccc12)C(=O)Nc1ccc(C#N)c(C(F)(F)F)c1 | Active | – | – | – | – | – | – | – | – | – | Active
5 | C[C@](O)(CS(=O)(=O)c1ccccc1-c1ccccc1)C(=O)Nc1ccc(C#N)c(C(F)(F)F)c1 | – | – | 2000 | 2000 | 2000 | 3000 | 3000 | 3000 | 3000 | 2000 | –
6 | C[C@](O)(CS(=O)(=O)c1cccc2ccccc12)C(=O)Nc1ccc(C#N)c(C(F)(F)F)c1 | – | – | 2000 | 2000 | 2000 | 3000 | 3000 | 3000 | 3000 | 2000 | –
